≈ marks a conversion by molar mass, not a printed value. Calls of active or inactive are those of the source. No cut-off for these calls is given here.
How the values were obtained:
[1] = Antifungal activity against Malassezia pachydermatis at 1000 ug/disc after 48 hrs by disc diffusion assay; format: functional
Method in brief: (§1)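 Fungal disc diffusion with inoculum from SDA spores (filamentous) or SDB culture (yeast). Test cultures were swabbed on agar, and discs at 1000 µg/disc were left 30 min at room temperature, with a solvent negative control. Plates were incubated 48 h at 27 °C. Zone of inhibition was measured in mm, and the experiment was repeated twice.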

[2] = test system: Candida albicans; test: Antifungal activity against Candida albicans MTCC 227 at 1000 ug/disc after 48 hrs by disc diffusion assay; format: functional; conditions: MTCC 227, 48 h, read-out: IZ; method in brief: as §1
[3] = test system: Botrytis cinerea; test: Antifungal activity against Botrytis cinerea at 1000 ug/disc after 48 hrs by disc diffusion assay; format: functional; conditions: read-out: IZ; method in brief: as §1
[4] = test system: Staphylococcus aureus; test: Antibacterial activity against Staphylococcus aureus MTCC 96 after 24 hrs by twofold serial dilution method; format: functional; conditions: MTCC 96, 24 h
Method in brief: (§2)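 Bacteria grown in Mueller Hinton broth for 24 h at 37 °C and diluted to about 10^4 CFU/ml. Compound in 2% DMSO was serially diluted two-fold (1000 to 15.62 µg/ml) in medium in 96-well plates and inoculated. Plates were incubated 24 h at 37 °C. 5 µl of broth was spotted onto MHA, and MIC was taken as the lowest concentration with no visible growth on agar.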

[5] = test system: Staphylococcus aureus; test: Antibacterial activity against methicillin-resistant Staphylococcus aureus after 24 hrs by twofold serial dilution method; format: functional
Method in brief: (§3)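 Broth microdilution in MHB following the standard bacterial reference method. Compound was dissolved in DMSO (2%) and serially diluted two-fold from 1000 to 15.62 µg/ml in 96-well plates, with an inoculum of about 10^4 CFU/ml. Streptomycin and ciprofloxacin were positive controls. After 24 h at 37 °C, 5 µl of broth was subcultured on MHA. MIC was the lowest concentration without visible growth on agar.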

[6] = test system: Micrococcus luteus; test: Antibacterial activity against Micrococcus luteus after 24 hrs by twofold serial dilution method; format: functional; method in brief: as §2
[7] = test system: Klebsiella aerogenes; test: Antibacterial activity against Enterobacter aerogenes MTCC 111 after 24 hrs by twofold serial dilution method; format: functional; conditions: MTCC 111, 24 h; method in brief: as §2
[8] = test system: Proteus vulgaris; test: Antibacterial activity against Proteus vulgaris MTCC 1771 after 24 hrs by twofold serial dilution method; format: functional; conditions: MTCC 1771, 24 h; method in brief: as §2
[9] = test system: Klebsiella pneumoniae; test: Antibacterial activity against Klebsiella pneumoniae MTCC 109 after 24 hrs by twofold serial dilution method; format: functional; conditions: MTCC 109, 24 h; method in brief: as §2
[10] = test system: Salmonella typhimurium; test: Antibacterial activity against Salmonella Typhimurium MTCC 1251 after 24 hrs by two-fold serial dilution method; format: functional, Salmonella enterica subsp. enterica serovar Typhimurium; conditions: Salmonella enterica, MTCC 1251, 24 h; method in brief: as §2
[11] = test system: Salmonella enterica subsp. enterica serovar Paratyphi B; test: Antibacterial activity against Salmonella paratyphi B after 24 hrs by twofold serial dilution method; format: functional; method in brief: as §3
[12] = Antifungal activity against Malassezia pachydermatis after 48 to 72 hrs by twofold serial dilution method; format: functional
Method in brief: (§4)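 Broth two-fold serial dilution, 1000 to 15.62 µg/ml, with compound dissolved in 2% DMSO, in 96-well plates. Filamentous fungal spores came from 10-day SDA slants at 28 °C, and yeast from SDB grown 48 h at 28 °C. Incubation was 48-72 h at 28 °C. MIC was the lowest concentration with no visible fungal growth.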

[13] = test system: Candida albicans; test: Antifungal activity against Candida albicans MTCC 227 after 48 to 72 hrs by twofold serial dilution method; format: functional; method in brief: as §4
[14] = test system: Botrytis cinerea; test: Antifungal activity against Botrytis cinerea after 48 to 72 hrs by twofold serial dilution method; format: functional; method in brief: as §4
[15] = test system: Staphylococcus aureus; test: Ratio of streptomycin MIC to compound MIC for methicillin-resistant Staphylococcus aureus; format: functional
[16] = test system: Staphylococcus aureus; test: Ratio of ciprofloxacin MIC to compound MIC for methicillin-resistant Staphylococcus aureus; format: functional
[17] = test system: Micrococcus luteus; test: Ratio of ciprofloxacin MIC to compound MIC for Micrococcus luteus; format: functional
[18] = test system: Salmonella typhimurium; test: Ratio of ciprofloxacin MIC to compound MIC for Salmonella Typhimurium MTCC 1251; format: functional, Salmonella enterica subsp. enterica serovar Typhimurium
[19] = test system: Candida albicans; test: Ratio of fluconazole MIC to compound MIC for Candida albicans MTCC 227; format: functional
[20] = test system: Staphylococcus aureus; test: Antibacterial activity against Staphylococcus aureus MTCC 96 at 1000 ug/disc after 24 hrs by disc diffusion assay; format: functional; conditions: MTCC 96, 24 h, read-out: IZ
Method in brief: (§5)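 Disc diffusion on Mueller Hinton agar. Cultures (about 10^4 CFU/ml) were swabbed on and dried 10 min. Discs loaded at 1000 µg/disc were left 30 min at room temperature for diffusion, with a solvent negative control. Plates were incubated 24 h at 37 °C. Inhibition zones were measured in mm, and the experiment was done twice.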

[21] = test system: Staphylococcus aureus; test: Antibacterial activity against methicillin-resistant Staphylococcus aureus at 1000 ug/disc after 24 hrs by disc diffusion assay; format: functional; conditions: read-out: IZ
Method in brief: (§6)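 Disc diffusion on Mueller Hinton agar. Bacteria were grown 24 h at 37 °C in MHB and diluted to about 10^4 CFU/ml, swabbed onto plates and dried 10 min. Discs were loaded at 1000 μg/disc and held 30 min at room temperature for diffusion. Solvent served as negative control. After 24 h at 37 °C, inhibition zones were read in mm; run twice.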

[22] = test system: Micrococcus luteus; test: Antibacterial activity against Micrococcus luteus at 1000 ug/disc after 24 hrs by disc diffusion assay; format: functional; conditions: read-out: IZ; method in brief: as §5
[23] = test system: Klebsiella aerogenes; test: Antibacterial activity against Enterobacter aerogenes MTCC 111 at 1000 ug/disc after 24 hrs by disc diffusion assay; format: functional; conditions: MTCC 111, 24 h, read-out: IZ; method in brief: as §5
[24] = test system: Proteus vulgaris; test: Antibacterial activity against Proteus vulgaris MTCC 1771 at 1000 ug/disc after 24 hrs by disc diffusion assay; format: functional; conditions: MTCC 1771, 24 h, read-out: IZ; method in brief: as §5
[25] = test system: Klebsiella pneumoniae; test: Antibacterial activity against Klebsiella pneumoniae MTCC 109 at 1000 ug/disc after 24 hrs by disc diffusion assay; format: functional; conditions: MTCC 109, 24 h, read-out: IZ; method in brief: as §5
[26] = test system: Salmonella typhimurium; test: Antibacterial activity against Salmonella Typhimurium MTCC 1251 at 1000 ug/disc after 24 hrs by disc diffusion assay; format: functional, Salmonella enterica subsp. enterica serovar Typhimurium; conditions: Salmonella enterica, MTCC 1251, 24 h; read-out: IZ; method in brief: as §5
[27] = test system: Salmonella enterica subsp. enterica serovar Paratyphi B; test: Antibacterial activity against Salmonella paratyphi B at 1000 ug/disc after 24 hrs by disc diffusion assay; format: functional; conditions: read-out: IZ; method in brief: as §6
[28] = test system: Staphylococcus aureus; test: Antibacterial activity against Staphylococcus aureus MTCC 96 at 10 ug/disc after 24 hrs by disc diffusion assay; format: functional; conditions: MTCC 96, 24 h, read-out: IZ
Method in brief: (§7)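 Streptomycin positive-control discs (10 µg/disc) on Mueller Hinton agar swabbed with bacterial culture (about 10^4 CFU/ml). Discs stood 30 min at room temperature, then plates were incubated 24 h at 37 °C. Zones of inhibition were recorded in mm, and the experiment was repeated twice.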

[29] = test system: Staphylococcus aureus; test: Antibacterial activity against methicillin-resistant Staphylococcus aureus at 10 ug/disc after 24 hrs by disc diffusion assay; format: functional; conditions: read-out: IZ
Method in brief: (§8)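 Streptomycin positive-control discs at 10 μg/disc on Mueller Hinton agar, swabbed with bacteria grown 24 h at 37 °C in MHB and diluted to about 10^4 CFU/ml. Discs stood 30 min at room temperature, then plates were incubated 24 h at 37 °C. Inhibition zones were measured in mm; experiment repeated twice.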

[30] = test system: Micrococcus luteus; test: Antibacterial activity against Micrococcus luteus at 10 ug/disc after 24 hrs by disc diffusion assay; format: functional; conditions: read-out: IZ; method in brief: as §7
[31] = test system: Klebsiella aerogenes; test: Antibacterial activity against Enterobacter aerogenes MTCC 111 at 10 ug/disc after 24 hrs by disc diffusion assay; format: functional; conditions: MTCC 111, 24 h, read-out: IZ; method in brief: as §7
[32] = test system: Proteus vulgaris; test: Antibacterial activity against Proteus vulgaris MTCC 1771 at 10 ug/disc after 24 hrs by disc diffusion assay; format: functional; conditions: MTCC 1771, 24 h, read-out: IZ; method in brief: as §7
[33] = test system: Klebsiella pneumoniae; test: Antibacterial activity against Klebsiella pneumoniae MTCC 109 at 10 ug/disc after 24 hrs by disc diffusion assay; format: functional; conditions: MTCC 109, 24 h, read-out: IZ; method in brief: as §7
[34] = test system: Salmonella typhimurium; test: Antibacterial activity against Salmonella Typhimurium MTCC 1251 at 10 ug/disc after 24 hrs by disc diffusion assay; format: functional, Salmonella enterica subsp. enterica serovar Typhimurium; conditions: Salmonella enterica, MTCC 1251, 24 h; read-out: IZ; method in brief: as §7
[35] = test system: Salmonella enterica subsp. enterica serovar Paratyphi B; test: Antibacterial activity against Salmonella paratyphi B at 10 ug/disc after 24 hrs by disc diffusion assay; format: functional; conditions: read-out: IZ; method in brief: as §8

CC(=O)N1C(=O)C2(C3=C(CN2C)C(=O)c2ccccc2C3=O)c2ccccc21 (stereo not drawn)
inhibition zone (IZ) [1]: 19 mm
zone of inhibition at 1000 µg/disc [2]: 18 mm
zone of inhibition at 1000 µg/disc [3]: 15 mm
MIC [4]: 31.2 µg/mL (≈ 83.9 µM)
MIC [5]: 62.5 µg/mL (≈ 168 µM)
MIC [6]: 15.6 µg/mL (≈ 41.9 µM)
MIC [7]: 15.6 µg/mL (≈ 41.9 µM)
MIC [8]: < 15.6 µg/mL
MIC [9]: 15.6 µg/mL (≈ 41.9 µM)
MIC [10]: 15.6 µg/mL (≈ 41.9 µM)
MIC [11]: < 15.6 µg/mL
MIC [12]: 15.6 µg/mL (≈ 41.9 µM)
MIC [13]: 31.2 µg/mL (≈ 83.9 µM)
MIC [14]: 125 µg/mL (≈ 336 µM)
Ratio [15]: >1.6
Ratio [16]: >1.6
Ratio [17]: >6.4
Ratio [18]: >6.4
Ratio [19]: >3.2
zone of inhibition at 1000 µg/disc [20]: 18 mm
zone of inhibition at 1000 µg/disc [21]: 16 mm
zone of inhibition at 1000 µg/disc [22]: 22 mm
zone of inhibition at 1000 µg/disc [23]: 21 mm
zone of inhibition at 1000 µg/disc [24]: 26 mm
zone of inhibition at 1000 µg/disc [25]: 24 mm
zone of inhibition at 1000 µg/disc [26]: 24 mm
zone of inhibition at 1000 µg/disc [27]: 28 mm

CN[C@@H]1[C@H](O[C@H]2[C@H](O[C@H]3[C@H](O)[C@@H](O)[C@H](N=C(N)N)[C@@H](O)[C@@H]3N=C(N)N)O[C@@H](C)[C@]2(O)C=O)O[C@@H](CO)[C@H](O)[C@H]1O [STREPTOMYCIN]
MIC [4]: 6.25 µg/mL (≈ 10.7 µM)
MIC [5]: > 100 µg/mL
MIC [6]: 6.25 µg/mL (≈ 10.7 µM)
MIC [7]: 25 µg/mL (≈ 43 µM)
MIC [8]: 6.25 µg/mL (≈ 10.7 µM)
MIC [9]: 6.25 µg/mL (≈ 10.7 µM)
MIC [10]: 30 µg/mL (≈ 51.6 µM)
MIC [11]: inactive
zone of inhibition at 10 µg/disc [28]: 16 mm
zone of inhibition at 10 µg/disc [29]: 20 mm
zone of inhibition at 10 µg/disc [30]: 23 mm
zone of inhibition at 10 µg/disc [31]: 22 mm
zone of inhibition at 10 µg/disc [32]: 22 mm
zone of inhibition at 10 µg/disc [33]: 20 mm
zone of inhibition at 10 µg/disc [34]: 23 mm
zone of inhibition at 10 µg/disc [35]: 17 mm
